According to ChEMBL document CHEMBL3407457, “Microwave-assisted synthesis of certain pyrrolylpyridines, some derived ring systems and their evaluation as anticancer and antioxidant agents” (Eur J Med Chem, 2015):
Calls of active or inactive are those of the source. No cut-off for these calls is given here.

How the values were obtained:
EKVX = assay: (§1) Growth inhibition of human EKVX cells at 10 uM after 48 hrs by sulforhodamine B assay; type: functional
How it was run: (§2)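 NCI-60 primary screen: cells given a single 10 µM dose under 48 h continuous exposure. Growth/viability estimated by sulforhodamine B protein assay. Reported as percent growth of treated cells (mean graph), expressed as percent growth inhibition.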

[1] = Growth inhibition of human HOP92 cells at 10 uM after 48 hrs by sulforhodamine B assay; type: functional; conditions: HOP-92, 48 h, read-out: GI; how it was run: as §2
NCI-H522 = assay: Growth inhibition of human NCI-H522 cells at 10 uM after 48 hrs by sulforhodamine B assay; type: functional; conditions: NCI-H522, 48 h, read-out: GI; how it was run: as §2
HCT-116 = assay: (§3) Growth inhibition of human HCT116 cells at 10 uM after 48 hrs by sulforhodamine B assay; type: functional; how it was run: as §2
[2] = Growth inhibition of human HCT15 cells at 10 uM after 48 hrs by sulforhodamine B assay; type: functional; conditions: HCT-15, 48 h, read-out: GI; how it was run: as §2
Hs-578T = assay: (§4) Growth inhibition of human Hs 578T cells at 10 uM after 48 hrs by sulforhodamine B assay; type: functional; how it was run: as §2
MDA-MB-468 = assay: Growth inhibition of human MDA-MB-468 cells at 10 uM after 48 hrs by sulforhodamine B assay; type: functional; conditions: for inhibition of growth at 10 µM: MDA-MB-468, 48 h, read-out: GI; how it was run: as §2
T47D = assay: Growth inhibition of human T47D cells at 10 uM after 48 hrs by sulforhodamine B assay; type: functional; conditions: read-out: GI; how it was run: as §2
IGROV-1 = assay: Growth inhibition of human IGROV1 cells at 10 uM after 48 hrs by sulforhodamine B assay; type: functional; conditions: IGROV-1, 48 h, read-out: GI; how it was run: as §2
OVCAR-4 = assay: (§5) Growth inhibition of human OVCAR4 cells at 10 uM after 48 hrs by sulforhodamine B assay; type: functional; how it was run: as §2
CCRF-CEM = assay: Growth inhibition of human CCRF-CEM cells at 10 uM after 48 hrs by sulforhodamine B assay; type: functional; conditions: read-out: GI; how it was run: as §2
HL-60(TB) = assay: Growth inhibition of human HL-60(TB) cells at 10 uM after 48 hrs by sulforhodamine B assay; type: functional; conditions: for inhibition of growth at 10 µM: HL-60, 48 h, read-out: GI
How it was run: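 NCI-60 one-dose primary screen, HL-60(TB) within the leukemia subpanel. Single 10 µM concentration, 48 h continuous exposure. Growth estimated by sulforhodamine B protein assay. Percent growth of treated cells expressed as percentage growth inhibition (GI%).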

K562 = assay: Growth inhibition of human K562 cells at 10 uM after 48 hrs by sulforhodamine B assay; type: functional; conditions: K562, 48 h, read-out: GI; how it was run: as §2
[3] = Growth inhibition of human MOLT4 cells at 10 uM after 48 hrs by sulforhodamine B assay; type: functional; conditions: MOLT-4, 48 h, read-out: GI; how it was run: as §2
[4] = Growth inhibition of human RPMI8226 cells at 10 uM after 48 hrs by sulforhodamine B assay; type: functional; conditions: RPMI-8226, 48 h, read-out: GI; how it was run: as §2
A498 = assay: Growth inhibition of human A498 cells at 10 uM after 48 hrs by sulforhodamine B assay; type: functional; conditions: A498, 48 h, read-out: GI; how it was run: as §2
ACHN = assay: Growth inhibition of human ACHN cells at 10 uM after 48 hrs by sulforhodamine B assay; type: functional; conditions: for inhibition of growth at 10 µM: read-out: GI; how it was run: as §2
CAKI-1 = assay: Growth inhibition of human CAKI-1 cells at 10 uM after 48 hrs by sulforhodamine B assay; type: functional; conditions: for inhibition of growth at 10 µM: CAKI-1, 48 h, read-out: GI; how it was run: as §2
UO-31 = assay: (§6) Growth inhibition of human UO31 cells at 10 uM after 48 hrs by sulforhodamine B assay; type: functional; how it was run: as §2
LOX IMVI = assay: (§7) Growth inhibition of human LOXIMVI cells at 10 uM after 48 hrs by sulforhodamine B assay; type: functional; how it was run: as §2
SK-MEL-5 = assay: Growth inhibition of human SK-MEL-5 cells at 10 uM after 48 hrs by sulforhodamine B assay; type: functional; conditions: SK-MEL-5, 48 h, read-out: GI; how it was run: as §2
[5] = Growth inhibition of human UACC62 cells at 10 uM after 48 hrs by sulforhodamine B assay; type: functional; conditions: UACC-62, 48 h, read-out: GI; how it was run: as §2
[6] = Growth inhibition of human PC3 cells at 10 uM after 48 hrs by sulforhodamine B assay; type: functional; conditions: PC-3, 48 h, read-out: GI; how it was run: as §2
SNB-75 = assay: Growth inhibition of human SNB75 cells at 10 uM after 48 hrs by sulforhodamine B assay; type: functional; conditions: for inhibition of growth at 10 µM: SNB-75, 48 h, read-out: GI; how it was run: as §2
U-251 = assay: Growth inhibition of human U251 cells at 10 uM after 48 hrs by sulforhodamine B assay; type: functional; how it was run: as §2
[7] = as §1; type: functional; conditions: read-out: GI; how it was run: as §2
[8] = as §3; type: functional; conditions: HCT-116, 48 h, read-out: GI; how it was run: as §2
[9] = as §4; type: functional; conditions: read-out: GI; how it was run: as §2
[10] = as §6; type: functional; conditions: UO-31, 48 h, read-out: GI; how it was run: as §2
[11] = Antioxidant activity assessed as DPPH radical scavenging activity at 10^-4 M incubated for 30 mins by spectrophotometry; type: physicochemical; conditions: 0.5 h, 100 µM
How it was run: (§8)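 Compound at 10^-3 or 10^-4 M mixed with methanolic DPPH (0.1 mL of 1 mM stock; 3 mL total volume), shaken, kept in the dark 30 min at room temperature. Absorbance read at 517 nm. Scavenging (%) = (A_control − A_sample)/A_control × 100, where the control is DPPH in methanol alone. BHT served as reference antioxidant. Triplicate, mean ± SD of three independent experiments.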

[12] = Antioxidant activity assessed as DPPH radical scavenging activity at 10^-3 M incubated for 30 mins by spectrophotometry; type: physicochemical; conditions: 0.5 h, 1000 µM; how it was run: as §8
[13] = as §5; type: functional; conditions: OVCAR-4, 48 h, read-out: GI; how it was run: as §2
[14] = as §7; type: functional; conditions: LOX IMVI, read-out: GI; how it was run: as §2

| SMILES | inhibition of growth at 10 µM [1] [%] | inhibition of growth at 10 µM (NCI-H522) [%] | inhibition of growth at 10 µM [2] [%] | inhibition of growth at 10 µM (MDA-MB-468) [%] | inhibition of growth at 10 µM (T47D) [%] | inhibition of growth at 10 µM (IGROV-1) [%] | growth inhibition (GI) (OVCAR-4) | inhibition of growth at 10 µM (CCRF-CEM) [%] | inhibition of growth at 10 µM (K562) [%] | inhibition of growth at 10 µM [3] [%] | inhibition of growth at 10 µM [4] [%] | inhibition of growth at 10 µM (A498) [%] | inhibition of growth at 10 µM (ACHN) [%] | inhibition of growth at 10 µM (CAKI-1) [%] | growth inhibition (GI) (LOX IMVI) | inhibition of growth at 10 µM (SK-MEL-5) [%] | inhibition of growth at 10 µM [5] [%] | inhibition of growth at 10 µM [6] [%] | growth inhibition (GI) (U-251) | inhibition of growth at 10 µM [7] [%] | further results |
| --- | --- | --- | --- | --- | --- | --- | --- | --- | --- | --- | --- | --- | --- | --- | --- | --- | --- | --- | --- | --- | --- |
| CC1CCCc2c1nc1[nH]c(=S)n(-c3ccccc3)c(=N)c1c2-c1cccn1C (configuration not stated) | 23.6 | 21.5 | 14.1 | 11.4 | 19.3 | 10.6 | inactive | 15.6 | 12.1 | 23.8 | 47.6 | 8.6 | 12.3 | 13.8 | inactive | 16.3 | 18.4 | 12.5 | inactive | – | growth inhibition (GI) (EKVX): inactive; growth inhibition (GI) (HCT-116): inactive; growth inhibition (GI) (Hs-578T): inactive; growth inhibition (GI) (HL-60(TB)): inactive; growth inhibition (GI) (UO-31): inactive; growth inhibition (GI) (SNB-75): inactive |
| CC1CCCc2c1nc1ncn(N)c(=N)c1c2-c1cccn1C (configuration not stated) | 11.3 | 10.4 | 13.4 | – | 17.5 | 12.4 | inactive | 30.1 | 18.3 | 29.2 | 38.6 | 14.6 | – | – | inactive | 10.5 | 16.9 | 20.4 | inactive | 16.2 | inhibition of growth at 10 µM [8]: 11.7%; inhibition of growth at 10 µM [9]: 10.7%; growth inhibition (GI) (MDA-MB-468): inactive; inhibition of growth at 10 µM (HL-60(TB)): 11.6%; growth inhibition (GI) (ACHN): inactive; growth inhibition (GI) (CAKI-1): inactive; inhibition of growth at 10 µM [10]: 7.3%; inhibition of growth at 10 µM (SNB-75): 10.7% |
| CCSc1nc(N)c2c(-c3cccn3C)c3c(nc2n1)C(C)CCC3 (configuration not stated) | 28.7 | 33.8 | 10.8 | 15.4 | 54.2 | 35.3 | – | 21.6 | 37.4 | 42.3 | 68.5 | 26.5 | 11.9 | 21.7 | – | 13.1 | 24.1 | 57.1 | – | 34.1 | inhibition (INH) [11]: 16%; inhibition (INH) [12]: 28%; inhibition of growth at 10 µM [8]: 35.3%; inhibition of growth at 10 µM [9]: 15.2%; inhibition of growth at 10 µM [13]: 23.4%; inhibition of growth at 10 µM (HL-60(TB)): 25.8%; inhibition of growth at 10 µM [10]: 45.8%; inhibition of growth at 10 µM [14]: 12.9%; inhibition of growth at 10 µM (SNB-75): 21.4%; inhibition of growth at 10 µM (U-251; U-251, 48 h, read-out: GI): 16.7% |
